Assay results as given in ChEMBL document CHEMBL4007487, “Discovery of Novel Pyridone-Conjugated Monosulfactams as Potent and Broad-Spectrum Antibiotics for Multidrug-Resistant Gram-Negative Infections” (J Med Chem, 2017).
≈ marks a conversion by molar mass, not a printed value.

Legend:
Klebsiella pneumoniae [1] = test: Antibacterial activity against extended spectrum beta-lactamase KPC-2 producing multidrug resistant Klebsiella pneumoniae clinical isolates after 18 hrs by broth microdilution method; format: functional
Plasma = test: Fraction unbound in human plasma at 10 uM after 4 hrs by LC-MS/MS based rapid equilibrium dialysis method; format: ADME, cell-free
How it was run: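 Human plasma spiked at 10 μM was dialysed against buffer in a rapid equilibrium dialysis device for 4 h at 37 °C under 5% CO2 (n = 4). Both sides were quantified by LC–MS/MS. Fraction unbound was taken as the buffer concentration divided by the total plasma-side concentration.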

Acinetobacter baumannii = test: Antibacterial activity against extended spectrum beta-lactamase OXA-23 producing multidrug resistant Acinetobacter baumannii clinical isolates after 18 hrs by broth microdilution method; format: functional
Pseudomonas aeruginosa = test: Antibacterial activity against extended spectrum beta-lactamase IMP-4 producing multidrug resistant Pseudomonas aeruginosa clinical isolates after 18 hrs by broth microdilution method; format: functional
Escherichia coli [2] = test: Antibacterial activity against extended spectrum beta-lactamases producing Escherichia coli clinical isolates after 18 hrs by broth microdilution method; format: functional
[3] = Drug degradation in human plasma at 10 uM after 4 hrs by LC-MS/MS analysis; format: ADME, cell-free; conditions: read-out: Drug degradation
How it was run: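 Human plasma containing compound (10 μM, n = 4) was incubated for 4 h at 37 °C under 5% CO2. Concentrations at T0 and at 4 h were measured by LC–MS/MS, and degradation was expressed as a percentage relative to the T0 average.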

Klebsiella pneumoniae [4] = test: Antibacterial activity against Klebsiella pneumoniae isolate 212232 after 18 hrs by broth microdilution method; format: functional; conditions: isolate 212232, 18 h
How it was run: (§1)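 CLSI broth microdilution in Mueller-Hinton broth with 16 mg/L 2,2'-bipyridyl added. Compounds were dissolved in DMSO, or in water for meropenem and ceftizoxime sodium, then serially diluted in growth medium.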

in vivo = conditions: Sprague-Dawley, rat, iv, 1 mg/kg
Escherichia coli [5] = test: Antibacterial activity against Escherichia coli isolate 210737 after 18 hrs by broth microdilution method; format: functional; conditions: isolate 210737, 18 h; how it was run: as §1
[6] = Volume of distribution in steady state in Sprague-Dawley rat at 1 mg/kg, iv measured up to 180 mins by LC-MS/MS analysis; format: ADME, organism-based; conditions: in vivo, read-out: Vdss
How it was run: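 Male Sprague-Dawley rats (200–220 g, n = 3 per group) received 1.0 mg/kg iv in water. Blood was taken from the retrobulbar vein at 2, 5, 15, 30, 45, 60, 90 and 180 min. Plasma was quantified by LC–MS/MS, and parameters were derived by noncompartmental analysis of mean plasma concentrations.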

[7] = Klebsiella pneumoniae, 18 h, read-out: MIC

Row | SMILES | MIC (Klebsiella pneumoniae [1]; [7]) | Fu (Plasma) | MIC (Acinetobacter baumannii) | MIC (Pseudomonas aeruginosa) | MIC (Escherichia coli [2]) | metabolised at 4 h, 10 µM [3] | MIC (Klebsiella pneumoniae [1]) | MIC (Klebsiella pneumoniae [4]) | AUC(0-t) at 3 h (in vivo) | MIC (Escherichia coli [5]) | Vd [6]
1 | CC(C)[C@H](O/N=C(\C(=O)N[C@@H]1C(=O)N(OS(=O)(=O)O)C1(C)C)c1nsc(N)n1)c1cc(=O)c(O)cn1O | 1 to 4 µg/mL (≈ 1.78 to 7.12 µM) | 27% | 1 to 4 µg/mL (≈ 1.78 to 7.12 µM) | 1 to 2 µg/mL (≈ 1.78 to 3.56 µM) | 0.5 to 2 µg/mL (≈ 0.89 to 3.56 µM) | 16% | – | – | – | – | –
2 | CC1(C)[C@H](NC(=O)/C(=N\OC(c2nccs2)c2cc(=O)c(O)cn2O)c2csc(N)n2)C(=O)N1OS(=O)(=O)O (some centres undefined) | – | – | 0.5 to 2 µg/mL (≈ 0.831 to 3.32 µM) | 1 to 2 µg/mL (≈ 1.66 to 3.32 µM) | – | – | – | – | – | – | –
3 | CC1(C)[C@H](NC(=O)/C(=N\OC(c2ccccc2)c2cc(=O)c(O)cn2O)c2csc(N)n2)C(=O)N1OS(=O)(=O)O (some centres undefined) | – | – | 0.5 to 2 µg/mL (≈ 0.841 to 3.36 µM) | 0.5 to 2 µg/mL (≈ 0.841 to 3.36 µM) | – | – | – | – | – | – | –
4 | CC(C)[C@@H](O/N=C(\C(=O)N[C@@H]1C(=O)N(OS(=O)(=O)O)C1(C)C)c1nc(N)sc1Cl)c1cc(=O)c(O)cn1O | 0.5 to 2 µg/mL (≈ 0.84 to 3.36 µM) | – | 0.25 to 64 µg/mL (≈ 0.42 to 108 µM) | 0.5 to 4 µg/mL (≈ 0.84 to 6.72 µM) | 0.125 to 1 µg/mL (≈ 0.21 to 1.68 µM) | – | – | – | – | – | –
5 | COCC(O/N=C(\C(=O)N[C@@H]1C(=O)N(OS(=O)(=O)O)C1(C)C)c1csc(N)n1)c1cc(=O)c(O)cn1O (some centres undefined) | 0.06 to 2 µg/mL (≈ 0.107 to 3.56 µM) | 67% | 0.125 to 1 µg/mL (≈ 0.222 to 1.78 µM) | 1 to 4 µg/mL (≈ 1.78 to 7.11 µM) | – | 57% | – | – | – | – | –
6 | CCC(O/N=C(\C(=O)N[C@@H]1C(=O)N(OS(=O)(=O)O)C1(C)C)c1csc(N)n1)c1cc(=O)c(O)cn1O (some centres undefined) | – | 35% | 0.25 to 2 µg/mL (≈ 0.457 to 3.66 µM) | 0.125 to 4 µg/mL (≈ 0.229 to 7.32 µM) | 0.25 to 2 µg/mL (≈ 0.457 to 3.66 µM) | 27% | >0.03 to 64 µg/mL | – | – | – | –
7 | CC(C)[C@@H](O/N=C(\C(=O)N[C@@H]1C(=O)N(OS(=O)(=O)O)C1(C)C)c1csc(N)n1)c1cc(=O)c(O)cn1O | 0.06 to 0.5 µg/mL (≈ 0.107 to 0.892 µM) | – | 0.25 to 64 µg/mL (≈ 0.446 to 114 µM) | 1 to 4 µg/mL (≈ 1.78 to 7.14 µM) | 0.06 to 2 µg/mL (≈ 0.107 to 3.57 µM) | – | – | – | – | – | –
8 | CSC[C@@H](O/N=C(\C(=O)N[C@@H]1C(=O)N(OS(=O)(=O)O)C1(C)C)c1csc(N)n1)c1cc(=O)c(O)cn1O | 0.125 to 0.5 µg/mL (≈ 0.216 to 0.864 µM) | – | 0.5 to 2 µg/mL (≈ 0.864 to 3.46 µM) | 1 to 8 µg/mL (≈ 1.73 to 13.8 µM) | – | – | – | – | – | – | –
9 | CNC(=O)C(O/N=C(\C(=O)N[C@@H]1C(=O)N(OS(=O)(=O)O)C1(C)C)c1csc(N)n1)c1cc(=O)c(O)cn1O (some centres undefined) | 0.25 to 2 µg/mL (≈ 0.434 to 3.48 µM) | 69% | 0.25 to 1 µg/mL (≈ 0.434 to 1.74 µM) | 4 µg/mL (≈ 6.95 µM) | 0.06 to 4 µg/mL (≈ 0.104 to 6.95 µM) | 36% | – | – | – | – | –
10 | CC(O/N=C(\C(=O)N[C@@H]1C(=O)N(OS(=O)(=O)O)C1(C)C)c1nc(N)sc1Cl)c1cc(=O)c(O)cn1O (some centres undefined) | 0.06 to 1 µg/mL (≈ 0.106 to 1.76 µM) | 20% | 0.25 to 2 µg/mL (≈ 0.441 to 3.53 µM) | 0.5 to 4 µg/mL (≈ 0.882 to 7.06 µM) | – | 20% | – | – | – | – | –
11 | CC1(C)[C@H](NC(=O)/C(=N\OC(c2cc(=O)c(O)cn2O)C2CC2)c2csc(N)n2)C(=O)N1OS(=O)(=O)O (some centres undefined) | – | 39% | 0.5 to 2 µg/mL (≈ 0.895 to 3.58 µM) | 0.25 to 4 µg/mL (≈ 0.448 to 7.16 µM) | 0.06 to 4 µg/mL (≈ 0.107 to 7.16 µM) | 24% | 0.06 to 64 µg/mL | – | – | – | –
12 | CC1(C)[C@H](NC(=O)/C(=N\OCc2ccn(O)c(=O)c2)c2csc(N)n2)C(=O)N1OS(=O)(=O)O | 4 to 64 µg/mL (≈ 7.96 to 127 µM) | – | 4 to 64 µg/mL (≈ 7.96 to 127 µM) | 64 µg/mL (≈ 127 µM) | 0.25 to 4 µg/mL (≈ 0.498 to 7.96 µM) | – | – | – | – | – | –
13 | CC(C)C(O/N=C(\C(=O)N[C@@H]1C(=O)N(OS(=O)(=O)O)C1(C)C)c1csc(N)n1)c1cc(=O)c(O)cn1O (some centres undefined) | – | 35% | 0.125 to 1 µg/mL (≈ 0.223 to 1.78 µM) | 0.25 to 1 µg/mL (≈ 0.446 to 1.78 µM) | – | 29% | – | < 0.03 µg/mL | 1730 ng·h/mL | < 0.03 µg/mL | 0.3 L/kg
14 | CC1(C)[C@H](NC(=O)/C(=N\OC(C(=O)O)c2cc(=O)c(O)cn2O)c2csc(N)n2)C(=O)N1OS(=O)(=O)O (some centres undefined) | 0.25 to 1 µg/mL (≈ 0.444 to 1.78 µM) | – | 0.5 µg/mL (≈ 0.889 µM) | 1 to 4 µg/mL (≈ 1.78 to 7.11 µM) | 0.125 to 4 µg/mL (≈ 0.222 to 7.11 µM) | – | – | – | – | – | –
15 | CC(C)[C@H](O/N=C(\C(=O)N[C@@H]1C(=O)N(OS(=O)(=O)O)C1(C)C)c1nc(N)sc1Cl)c1cc(=O)c(O)cn1O | 0.25 to 0.5 µg/mL (≈ 0.42 to 0.84 µM) | 23% | 0.5 to 1 µg/mL (≈ 0.84 to 1.68 µM) | 0.06 to 1 µg/mL (≈ 0.101 to 1.68 µM) | 0.06 to 1 µg/mL (≈ 0.101 to 1.68 µM) | 33% | – | – | – | – | –
16 | CC(C)OCC(O/N=C(\C(=O)N[C@@H]1C(=O)N(OS(=O)(=O)O)C1(C)C)c1csc(N)n1)c1cc(=O)c(O)cn1O (some centres undefined) | 0.25 to 64 µg/mL (≈ 0.423 to 108 µM) | – | 1 to 8 µg/mL (≈ 1.69 to 13.5 µM) | 0.5 to 8 µg/mL (≈ 0.847 to 13.5 µM) | – | – | – | – | – | – | –
